The test system of experiment [1] is CCK1 / CCK2 receptors in pancreatic acini (pT402 PAK2). The class given is cell-based, rat. As to conditions: gastrin (CCKB agonist) 10 nM, A71378 (CCKA receptor agonist) 30 nM, 1 min.
Experiment [2] has as its system PAK2 (pT402) in pancreatic acini. The experiment is described as follows: PAK2 T402 phosphorylation after stimulation by secretagogues and growth factors. The class given is cell-based, rat. As to conditions: for T402 PAK2 phosphorylation by growth factors, % of control: EGF 10 nM 5 min, bFGF 100 ng/ml 5 min, PDGF 100 ng/ml 10 min (p<0.05), insulin 1 μM 10 min (p=0.08), 5 independent experiments; for effect of growth factors on PAK2 threonine 402 phosphorylation: IGF-1 100 nM 10 min, HGF 1 nM 10 min, insulin 1 μM 10 min; for PAK2 activation (abstract, words): rat pancreatic acini; for effect on phosphorylation of (T402) PAK2: VIP 10 nM, secretin 10 nM, endothelin 1 10 nM, 1 min.

In experiment [3] the test system is rat pancreatic acinar cells (amylase release). As to the kind of experiment: Effect of PAK2 inhibition on amylase release. To be noted: for Amylase secretion (% total), inhibitor with CCK 0.01 nM: 40 μM inhibitor/analogue + CCK 0.01 nM, CCK alone 11.9 ± 2.2; for Amylase secretion (% total), inhibitor with CCK 0.01 nM / Amylase secretion (% total), inhibitor with CCK 0.1 nM / Amylase secretion (% total), inhibitor with bombesin / Amylase secretion (% total), inhibitor without secretagogue / Amylase secretion (% total), no inhibitor: 30 min; for Amylase secretion (% total), inhibitor with CCK 0.1 nM: 40 μM inhibitor/analogue + CCK 0.1 nM, CCK alone 15.7 ± 0.4; for Amylase secretion (% total), inhibitor with bombesin: 40 μM inhibitor/analogue + bombesin 10 nM, bombesin alone 15.2 ± 0.8; for Amylase secretion (% total), inhibitor without secretagogue: 40 μM inhibitor/analogue, no secretagogue; for Amylase secretion (% total), no inhibitor: 5–10 experiments, untreated 3.8 ± 0.3, p<0.05 vs control. The class given is cell-based. In a few lines: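 Secretagogues were CCK (0.01 or 0.1 nM) or bombesin (10 nM). Amylase released over a 30 min incubation was measured with Phadebas reagent and expressed as % of total cellular amylase. Means of 5–10 experiments.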

In experiment [4] the test system is ERK1/2 (p42/44) in pancreatic acini. As to the kind of experiment: Effect of PAK2 inhibition on ERK1/2. The class given is cell-based, rat.
The test system of experiment [5] is PAK2 (pT402) in pancreatic acini. It is filed as cell-based, rat. As to conditions: for PAK2 inhibition: IPA-3 40 μM, 15 min.
The test system is the same in experiment [6]. It is filed as cell-based, rat.
Experiment [7] has the same test system. As to the kind of experiment: Effect of post-receptor stimulants on T402 PAK2 phosphorylation. It is filed as cell-based, rat. To be noted: 1 μM each, 5 min.
Experiment [8] shares this test system. The experiment is described as follows: Time course of CCK and EGF stimulation of PAK2 T402 phosphorylation. The class given is cell-based, rat. To be noted: for T402 PAK2 phosphorylation at 1 minute: 1 min; for T402 PAK2 phosphorylation at 1 minute / duration of increase in phospho-T402 PAK2 / time of maximum T402 PAK2 phosphorylation: CCK 100 nM or EGF 10 nM.

For experiment [9] the test system is unchanged. The experiment is described as follows: Dose-response effect of CCK and CCK-JMV on T402 PAK2 phosphorylation. To be noted: 3 min. It is filed as cell-based, rat. A digest of the protocol: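 Rat pancreatic acini were dispersed by collagenase and pre-incubated 2 h at 37 °C in HEPES-buffered (pH 7.45) standard incubation solution. They were then exposed for 3 min to graded concentrations of CCK or the test peptide, and lysed. Read-out was pT402 PAK2 western blot with total PAK2 as loading control, by chemiluminescence densitometry. Values are % of 100 nM CCK response; n=5; EC50 by curve fitting.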

Where two headings read alike, the source gives them in different places. Ends that are not written are not given here.

Consider gastrin, for which the “effect of selective receptor agonist on pT402 PAK2 phosphorylation” value in experiment [1] was “did not produce any increase in pT402 PAK2 phosphorylation”.

Consider Insulin: pancreatic growth factor, for which, in [2], the “T402 PAK2 phosphorylation by growth factors, % of control” value is 210±44 of control and the “effect of growth factors on PAK2 threonine 402 phosphorylation” value (from here on “effect of growth factors”) is given as “did not quite reach statistical significance”.

On to `CCCCCCCCCCCCCC(=O)O[C@@H]1[C@@H](C)[C@@]2(O)[C@@H](C=C(CO)C[C@]3(O)C(=O)C(C)=C[C@@H]23)[C@@H]2C(C)(C)[C@]12OC(C)=O` [TPA, 12-O-tetradecanoylphorbol-13-acetate], for which the “PAK2 activation (abstract, words)” value in [2] was “activated”.

hepatocyte growth factor [HGF]: the “effect of growth factors” value in [2] is recorded as “had no effect”.

In the case of `Oc1ccc2cc(SSc3ccc4cc(O)ccc4c3)ccc2c1` [Pir 3,5, 6,6′-Dithiodi-2-naphthtol], in experiment [3], the “Amylase secretion (% total), inhibitor with CCK 0.01 nM” value is 12.6 ± 0.8 % total; the “Amylase secretion (% total), inhibitor with CCK 0.1 nM” value worked out at 14.7± 1.0 % total; the “Amylase secretion (% total), inhibitor with bombesin” value is reported as 14.4 ± 1.2 % total; the “Amylase secretion (% total), inhibitor without secretagogue” value was determined as 4.3 ± 0.9 % total. Further, in [3] (Pir3,5 40 μM, CCK or bombesin), the “effect on stimulated enzyme secretion” value was “had no effect on stimulated enzyme secretion”.

As to “bombesin: pancreatic secretagogue that activates phospholipase C”, the “PAK2 activation (abstract, words)” value in experiment [2] is reported as “activated”. In experiment [3] (bombesin 10 nM), the “Amylase secretion (% total), no inhibitor” value stood at 15.2 ± 0.8 % total.

For “vasoactive intestinal peptide (HSDAVFTDNYTRLRKQMAVKKYLNSILN; ends and bridges not checked; UniProt P01282 125-152, looked up) [VIP]”, in experiment [2], the “effect on phosphorylation of (T402) PAK2” value is “did not increase phosphorylation of (T402) PAK2”.

Regarding “Endothelin-1: interacts with ET-1 and ET-3 receptors in the pancreatic acinar cell (CSCSSLMDKECVYFCHLDIIW; ends and bridges not checked; cysteine pairing not given here; UniProt P05305 53-73, looked up)”, the “effect on phosphorylation of (T402) PAK2” value in experiment [2] is listed as “did not produce any effect upon T402 PAK2 phosphorylation”.

Regarding `Oc1ccc2ccccc2c1SSc1c(O)ccc2ccccc12` [IPA-3, 1,1′-Dithiodi-2-naphthtol], the “CCK induced phosphorylation of p42/44 with inhibitor” value in [4] (IPA-3 40 μM, then CCK 0.3 nM, p<0.05) is reported as 64±4 % of CCK 0.3 nM alone. Further, the “effect on CCK-induced ERK1/2 activation (abstract, words)” value in [4] (rat pancreatic acini) is “reduced”. In addition, the “reduction of bombesin-induced increase in amylase release” value in experiment [3] (40 μM IPA3, bombesin 10 nM) is 55 % of the maximal bombesin-induced stimulation. In addition, the “reduction of CCK-induced increase in amylase release” value in [3] (40 μM IPA3, both concentrations of CCK (0.01, 0.1 nM)) is 63 % of maximal CCK stimulation. For the same molecule, in [3], the “Amylase secretion (% total), inhibitor with CCK 0.01 nM” value was 7.5 ± 1.3ˆ % total; the “Amylase secretion (% total), inhibitor with CCK 0.1 nM” value is 9.6 ± 0.6ˆ % total; the “Amylase secretion (% total), inhibitor with bombesin” value is reported as 10.3± 0.9ˆ % total; the “Amylase secretion (% total), inhibitor without secretagogue” value was determined as 5.2 ± 0.5 % total. Besides, in [3] (rat pancreatic acini), the “effect on amylase release induced by CCK or bombesin (abstract, words)” value was “reduced”. In experiment [5], this molecule yielded a PAK2 inhibition of 70%. The PAK2 inhibition result in experiment [5] (listed as IPA3) is “approximately 70%”. The “basal pT402 PAK2 phosphorylation with inhibitor” value in [5] (PP2 10 μM 1 h or IPA-3 40 μM 15 min, no stimulant) is reported as 32±6 % of control. Further, in experiment [5] (rat pancreatic acini), the “effect on CCK-activation of PAK2 (abstract, words)” value was “partially inhibited”.

For `CN(C)CCCn1cc(C2=C(c3c[nH]c4ccccc34)C(=O)NC2=O)c2ccccc21` [GFX], the “TPA-induced pT402 PAK2 phosphorylation after pretreatment” value in [6] (pretreatment GF109203X 5 μM 1 h, then TPA 1 μM 5 min, TPA alone 319±45) was 100±26 % of control.

As to `C[N+](C)(C)CCOC(N)=O` [carbachol], the “PAK2 activation (abstract, words)” value in experiment [2] is listed as “activated”.

For basic fibroblast growth factor [bFGF], in experiment [2], the “T402 PAK2 phosphorylation by growth factors, % of control” value is on record as 228±37 of control and the “PAK2 activation (abstract, words)” value was “activated”.

Turning to “secretin: gastrointestinal hormone activating adenylate cyclase”, the “effect on phosphorylation of (T402) PAK2” value in experiment [2] was “did not increase phosphorylation of (T402) PAK2”.

Consider platelet-derived growth factor [PDGF], for which, in [2], the “T402 PAK2 phosphorylation by growth factors, % of control” value is recorded as 240±44 of control and the “PAK2 activation (abstract, words)” value is “activated”.

Consider insulin-like growth factor 1 [IGF-1], for which, in [2], the “effect of growth factors” value is “had no effect”.

`CNc1ccc2oc(C[C@H]3O[C@@]4(CC[C@H]3C)O[C@H]([C@H](C)C(=O)c3ccc[nH]3)[C@H](C)C[C@H]4C)nc2c1C(=O)O` [A23187]: the “effect on PAK2 phosphorylation” value in experiment [7] is listed as “have no effect on PAK2”.

Consider “COOH-terminal octapeptide of cholecystokinin [CCK]”, for which the “PAK2 activation (abstract, words)” value in experiment [2] is “activated”. Besides, in experiment [8] (mean ± S.E. of 5 experiments), the “T402 PAK2 phosphorylation at 1 minute” value is listed as 275±17 % of control. The “T402 PAK2 phosphorylation at 3 min” value in [8] (3 min, CCK 100 nM, mean ± S.E. of 5 experiments, p<0.05) was 298±26 % of control. Besides, in experiment [8], the “duration of increase in phospho-T402 PAK2” value was “over 15 min” and the “time of maximum T402 PAK2 phosphorylation” value stood at 3 min. The “subsequent partial decrease of PAK2 activation after rapid increase” value in experiment [8] (CCK 100 nM, sustained over time) stood at 40%. The “increase in amylase release” value in experiment [3] (0.01 nM CCK) is listed as 313±57%. The “increase in amylase release” value in experiment [3] (0.1 nM CCK) came out at 413±11%. Also, the “Amylase secretion (% total), no inhibitor” value in [3] (CCK 0.01 nM) stood at 11.9 ± 2.2 % total. Further, the “Amylase secretion (% total), no inhibitor” value in [3] (CCK 0.1 nM) amounted to 15.7 ± 0.4 % total. Moreover, the “PKC-independent activation of PAK2 that was also PLC-independent” value in experiment [6] (CCK1 receptor stimulation) is on record as 40%. Besides, the “maximal stimulation of T402 PAK2 phosphorylation” value in [9] (100 nM CCK) was 452±70 % of control. In experiment [9], the “concentration at which increase in T402 PAK2 phosphorylation is detectable” value came out at 10 pM and the “concentration of maximal stimulation of T402 PAK2 phosphorylation” value came to 100 nM.

Epidermal growth factor [EGF]: in experiment [2], the “T402 PAK2 phosphorylation by growth factors, % of control” value is 195±28 of control and the “PAK2 activation (abstract, words)” value is “activated”. Further, in [8] (mean ± S.E. of 5 experiments), the “T402 PAK2 phosphorylation at 1 minute” value is on record as 300±30 % of control. Further, in experiment [8], the “duration of increase in phospho-T402 PAK2” value is reported as at most 3 min and the “time of maximum T402 PAK2 phosphorylation” value is 1 min.

The record behind these values is publication PMC5474308 (Biochimica et biophysica acta, 2015).
